Assay results reported in publication PMC3606642 (Journal of natural products, 2012).
Entries after “also recorded” stand apart in the source; their conditions may differ.

Test system: heat shock protein 70 (HSP70)
Test: Western blot analysis of HSP70 expression in U251 cells
Format: cell-based, human
Details: for HSP70 total cell expression (western blot): 5 μM, 24 h post-treatment; for Stress response (heat shock effect and oxidative stress effect) following treatment: effect abrogated by N-acetyl-cysteine
How it was run: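 U251 glioblastoma cells were grown in DMEM with 10% FBS and 1% penicillin/streptomycin at 37 °C and 5% CO2, plated sub-confluent and grown overnight. They were treated with test compound at 0, 0.1, 0.5, 1 and 5 μM for 24 h. Lysate proteins were quantified, run on SDS–PAGE, transferred to nitrocellulose and probed with anti-HSP70 (1:1000), with actin (1:50,000) as loading control and HRP secondaries (1:5000).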

SMILES | HSP70 total cell expression (western blot) | Stress response (heat shock effect and oxidative stress effect) following treatment
C=C1C(=O)O[C@@H]2C[C@]1(C)OC[C@H]2[C@H]1CC[C@H]2[C@@H]3CC=C4CC=CC(=O)[C@]4(C)[C@H]3CC[C@]12C [Compound 3, withametelin] | upregulation was observed; also recorded: markedly upregulated | observed
C=C1C(=O)O[C@@H]2C[C@]1(C)OC[C@H]2[C@H]1CC[C@H]2[C@@H]3C[C@H]4O[C@]45CC=CC(=O)[C@]5(C)[C@H]3CC[C@]12C [Compound 5, withametelin F] | upregulation was observed; also recorded: markedly upregulated | observed
C=C1C(=O)O[C@@H]2C[C@@]1(C)OC[C@H]2[C@H]1CC[C@H]2[C@@H]3C[C@@H](O)[C@@]45C[C@H]4CC(=O)[C@]5(C)[C@H]3CC[C@]12C [Compound 1, (20R,22R,24R)-21,24-epoxy-3α,5α-cyclo-1-oxowitha-25(27)-enolide] |  | do not exhibit this stress response
C=C1C(=O)O[C@@H]2C[C@]1(C)OC[C@H]2[C@H]1CC[C@H]2[C@@H]3CC=C4CC=CC(=O)[C@]4(C)[C@H]3C[C@@H](O)[C@]12C [Compound 2, (20R,22R,24R)-21,24-epoxy-12β-hydroxy-1-oxowitha-2,25,25(27)-trienolide] | upregulation was observed; also recorded: markedly upregulated | observed
C=C1C(=O)O[C@@H]2C[C@]1(C)OC[C@H]2[C@H]1CC[C@H]2[C@@H]3C[C@@H](O)[C@@]4(O)CC=CC(=O)[C@]4(C)[C@H]3CC[C@]12C [Compound 4, withametelin O] |  | do not exhibit this stress response
